The text below walks through data of ChEMBL document CHEMBL1125330, “N-substituted pyrazino[2,3-c][1,2,6]thiadiazine 2,2-dioxides. A new class of diuretics” (J Med Chem, 1992).

Data set [1] relates to Rattus norvegicus. Nature of the data set: Mean urinary output in rats when compound administered at 0 mg/kg po and vehicle dosed at 0 umol/kg. The class given is ADME, organism-based, Urine. Set-up: dose 0 mg/kg, route oral. The following applies: in vivo. The gist of the method: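 Water-loaded male Sprague-Dawley rats (HC/CFY, 175-200 g) fasted and without water for 18 h. Oral gavage of 2.5-160 mg/kg in 1% CMC with 0.1% Tween 80, then distilled water 2.5 mL/100 g po. Urine collected 6 h in metabolic cages, mean output in mL/6 h/kg bw. Unpaired Student t-test against vehicle; dose-response by linear regression.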

Data set [2] has as its system Rattus norvegicus. In words: Mean sodium excretion in rats when compound administered at 0 mg/kg po and vehicle dosed at 0 umol/kg. The class given is ADME, organism-based. Set-up: dose 0 mg/kg, route oral. The following applies: in vivo. Put shortly: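 Male Sprague-Dawley rats (HC/CFY, 175-200 g) fasted and water-deprived 18 h before and during the test. Dosed by gavage at 2.5-160 mg/kg in 1% carboxymethyl cellulose/0.1% Tween 80, 0.5 mL/100 g bw. Immediately hydrated with water (2.5 mL/100 g bw, po). Urine collected 6 h in metabolic cages; Na+ and K+ by flame photometry; mean mequiv/6 h/kg bw; nonpaired Student t-test.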

In data set [3] the test system is Rattus norvegicus. Nature of the data set: Dose required to produce an excretion of 2 mequiv of Na+/kg bw/6h vs control groups. The class given is functional. The gist of the method: (§1)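 Male Sprague-Dawley rats (HC/CFY, 175-200 g), fasted and water-deprived 18 h before and during the test. Compound dosed by gavage in 1% carboxymethyl cellulose/0.1% Tween 80, then water load 2.5 mL/100 g bw po. Urine collected 6 h in metabolic cages; Na+ by flame photometry. Effective doses vs vehicle controls derived by linear regression of dose-response data.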

Data set [4] deals with Rattus norvegicus. In words: Post dosing time interval of maximum activity. The class given is functional. The gist of the method:
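Interval of peak activity taken from timed urine collections (0-1, 1-2, 2-3, 3-4, 4-6 h) after a single oral dose in water-loaded fasted rats, […]. Urine volume and Na+ excretion followed over time.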

The species entered for data set [5] is Rattus norvegicus. In words: Dose required to produce increase in 50 % in urine production vs control groups. The class given is functional. The following applies: Rattus norvegicus, Urine. Put shortly:
as §1

The species named for data set [6] is Rattus norvegicus. Nature of the data set: Dose required to produce increase in 200 % in urine production vs control groups. The class given is functional. Put shortly:
as §1

The species named for data set [7] is Rattus norvegicus. The following applies: in vivo, po, 80 mg/kg.
For data set [8], the system named is Rattus norvegicus. Nature of the data set: Mean potassium excretion in rats when compound administered at 0 mg/kg po and vehicle dosed at 0 umol/kg. The class given is ADME, organism-based. Set-up: dose 0 mg/kg, route oral. To be noted: in vivo. The gist of the method:
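Male Sprague-Dawley rats (HC/CFY, 175-200 g), no food or water for 18 h before and during the test. Single gavage dose (2.5-160 mg/kg; vehicle 1% carboxymethyl cellulose/0.1% Tween 80, 0.5 mL/100 g bw), then distilled water 2.5 mL/100 g bw po. Individual metabolic cages, 6 h urine. K+ by flame photometry, Cl- colorimetric, as mequiv/6 h/kg bw; unpaired Student t-test vs control.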

The species named for data set [9] is Rattus norvegicus. Nature of the data set: Mean urinary output in rats (Control/Drug treatment value); value 25.4/33.8. To be noted: in vivo. The class given is ADME, organism-based, Urine. The gist of the method: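 Water-loaded male Sprague-Dawley rats (HC/CFY, 175-200 g), eight per group, deprived of food and water 18 h. Single oral gavage of 20-25 mg/kg (some 10 mg/kg) in 1% CMC/0.1% Tween 80, then distilled water 2.5 mL/100 g bw po. Cumulative urine over 6 h in metabolic cages; mean mL/6 h/kg bw vs vehicle group.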

For data set [10], the species on record is Rattus norvegicus. In words: Mean sodium excretion in rats (Control/Drug treatment value); value 0.48/0.95. The class given is ADME, organism-based. The following applies: in vivo.
The species entered for data set [11] is Rattus norvegicus. Nature of the data set: Mean urinary output in rats (Control/Drug treatment value); value 27.7/36.4. To be noted: in vivo. The class given is ADME, organism-based, Urine.
Data set [12] is filed under the species Rattus norvegicus. Nature of the data set: Mean sodium excretion in rats (Control/Drug treatment value); value 0.5/1.79. The class given is ADME, organism-based. To be noted: in vivo.

On to `NS(=O)(=O)c1cc(C(=O)O)c(NCc2ccco2)cc1Cl` [FUROSEMIDE], for which the V with Rattus norvegicus [1] is 24.04 ml 6hr-1 (kg of body weight)-1; in the data set filed under Rattus norvegicus [7], 75.5 ml 6hr-1 (kg of body weight)-1. Besides, the Na in the data set with Rattus norvegicus [2] is recorded as 0.39 m equiv 6hr-1 kg-1 (body weight)-1. Moreover, the ED2 with Rattus norvegicus [3] is 12.95 mg/kg. The same molecule gave a Time in the data set on Rattus norvegicus [4] of 1 h. Also, in the data set listed under Rattus norvegicus [5], the ED50 was found to be 12.1 mg/kg. In addition, the ED200 in the data set filed under Rattus norvegicus [6] was determined as 70.59 mg/kg. For the same molecule, the K in the data set on Rattus norvegicus [8] is given as 0.47 m equiv 6hr-1 kg-1 (body weight)-1.

As to `CCc1nc2c(nc1CC)N(CC)S(=O)(=O)N=C2N`, the V in the data set filed under Rattus norvegicus [9] came out at 1.3. Also, the Na in the data set filed under Rattus norvegicus [10] came out at 2.

`CCN1c2nc(C)c(C)nc2C(N)=NS1(=O)=O` registered a V in the data set listed under Rattus norvegicus [11] of 1.3. In addition, the Na in the data set filed under Rattus norvegicus [12] was 3.6 m equiv 6hr-1 kg-1 (body weight)-1.

What is called ED50 is the midpoint of the dose-response relation.
